Converted amounts (≈) assume the structure as drawn. The source made the active and inactive calls. No cut-off for these calls is given here.
How the values were obtained:
[1] = molecular target: T1, Adenosine receptor A3 (Homo sapiens) (UniProt P0DMS8); experiment: Displacement of [3H]-HEMADO from human A3 receptor expressed in HEK293 cell membranes at 10 uM after 90 mins radioligand binding assay
T1 sequence (whole entry): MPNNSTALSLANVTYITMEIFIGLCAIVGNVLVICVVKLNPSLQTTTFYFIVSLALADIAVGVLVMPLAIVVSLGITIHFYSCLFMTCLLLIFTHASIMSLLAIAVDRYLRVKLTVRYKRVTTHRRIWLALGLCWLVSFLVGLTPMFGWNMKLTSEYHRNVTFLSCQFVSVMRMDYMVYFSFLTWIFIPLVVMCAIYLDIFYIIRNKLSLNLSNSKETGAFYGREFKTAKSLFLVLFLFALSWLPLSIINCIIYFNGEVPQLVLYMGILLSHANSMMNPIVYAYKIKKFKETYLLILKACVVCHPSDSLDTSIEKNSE
Method in brief: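 Membranes from HEK-293 cells overexpressing human A3 receptor; points in triplicate; highest concentration tested 10 µM.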

[2] = Metabolic stability in mouse liver microsomes assessed as metabolic rate; type: ADME, microsome
Method in brief: (§1)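 Liver microsomes (mouse, rat, dog, human) at 0.125 mg/mL protein; metabolic rate expressed as nmol/min/mg.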

[3] = species: Homo sapiens; experiment: Selectivity ratio of Ki for displacement of [3H]-HEMADO from human A3 receptor expressed in HEK293 cell membranes to Ki for displacement of [3H]ZM241385 from human A2A receptor expressed in HEK293 cell membranes
Method in brief: (§2)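 Radioligand binding used membranes from HEK-293 cells overexpressing each human adenosine receptor isoform. Points were run in triplicate, and 8-concentration IC50 curves were plotted to give Ki. The selectivity value is the Ki at the off-target isoform divided by the Ki at hA2A.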

[4] = molecular target: T2, Cytochrome P450 1A2 (Homo sapiens, UniProt P05177); experiment: Inhibition of CYP1A2 (unknown origin); type: ADME
T2 sequence (P05177 whole entry): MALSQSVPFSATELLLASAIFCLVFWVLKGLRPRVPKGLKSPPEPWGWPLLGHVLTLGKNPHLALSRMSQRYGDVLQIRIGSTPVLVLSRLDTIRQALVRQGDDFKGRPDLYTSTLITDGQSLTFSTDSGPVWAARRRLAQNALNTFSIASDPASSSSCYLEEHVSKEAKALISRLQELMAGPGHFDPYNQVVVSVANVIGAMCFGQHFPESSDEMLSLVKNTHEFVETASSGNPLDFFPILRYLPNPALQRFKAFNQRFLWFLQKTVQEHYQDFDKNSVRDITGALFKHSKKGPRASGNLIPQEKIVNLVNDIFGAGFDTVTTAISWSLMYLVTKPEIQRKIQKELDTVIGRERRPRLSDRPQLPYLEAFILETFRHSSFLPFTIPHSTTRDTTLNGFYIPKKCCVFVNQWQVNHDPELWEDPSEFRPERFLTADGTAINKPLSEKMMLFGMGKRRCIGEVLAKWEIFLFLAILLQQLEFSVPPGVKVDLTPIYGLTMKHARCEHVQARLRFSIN

[5] = Protein binding in human plasma; type: ADME, cell-free; settings: read-out: PPB (converted)
[6] = Solubility of the compound at pH 7.4; type: physicochemical; settings: buffer
[7] = Metabolic stability in dog liver microsomes assessed as metabolic rate; type: ADME, Canis lupus familiaris, microsome; method in brief: as §1
[8] = Metabolic stability in human liver microsomes assessed as metabolic rate; type: ADME, microsome; method in brief: as §1
[9] = molecular target: Adenosine receptor A2a (Homo sapiens, UniProt P29274); experiment: Displacement of [3H]ZM241385 from human A2A receptor expressed in HEK293 cell membranes after 90 mins radioligand binding assay
Chain of Adenosine receptor A2a (P29274 whole entry): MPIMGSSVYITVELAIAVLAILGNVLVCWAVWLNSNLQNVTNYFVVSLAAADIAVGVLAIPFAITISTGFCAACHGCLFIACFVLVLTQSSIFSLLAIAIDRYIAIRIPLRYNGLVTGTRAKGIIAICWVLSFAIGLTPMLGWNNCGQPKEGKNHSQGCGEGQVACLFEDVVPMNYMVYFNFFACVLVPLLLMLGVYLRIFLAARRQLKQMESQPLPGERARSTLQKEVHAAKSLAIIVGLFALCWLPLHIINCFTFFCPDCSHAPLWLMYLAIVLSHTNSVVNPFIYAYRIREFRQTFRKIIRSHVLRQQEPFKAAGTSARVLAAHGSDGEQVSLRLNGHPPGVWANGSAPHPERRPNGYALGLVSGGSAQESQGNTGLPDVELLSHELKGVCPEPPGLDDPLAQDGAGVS
Method in brief: (§3)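 Membranes from HEK-293 cells overexpressing the relevant human adenosine receptor subtype; all points in triplicate; Ki derived from 8-concentration IC50 curves.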

[10] = molecular target: Cytochrome P450 3A4 (Homo sapiens, UniProt P08684); experiment: Inhibition of CYP3A4 (unknown origin); type: ADME
Chain of Cytochrome P450 3A4 (P08684 whole entry): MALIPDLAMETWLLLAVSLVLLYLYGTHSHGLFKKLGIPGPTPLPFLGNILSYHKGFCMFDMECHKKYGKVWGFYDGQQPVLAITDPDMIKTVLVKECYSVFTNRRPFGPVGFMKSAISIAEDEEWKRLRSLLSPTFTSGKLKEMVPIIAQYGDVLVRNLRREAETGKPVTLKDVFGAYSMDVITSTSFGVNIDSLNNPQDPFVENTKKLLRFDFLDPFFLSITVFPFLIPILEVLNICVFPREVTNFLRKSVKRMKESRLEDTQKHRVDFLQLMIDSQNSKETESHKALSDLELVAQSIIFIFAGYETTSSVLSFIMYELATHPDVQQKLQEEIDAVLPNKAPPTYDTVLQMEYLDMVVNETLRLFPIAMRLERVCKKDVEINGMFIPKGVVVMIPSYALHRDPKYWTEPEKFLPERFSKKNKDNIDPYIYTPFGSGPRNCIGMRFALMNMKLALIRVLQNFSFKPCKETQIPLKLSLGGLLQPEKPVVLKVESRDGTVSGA

[11] = system: HepG2; experiment: Cytotoxicity against human HepG2 cells after 24 hrs by MTT assay; type: cell-based; settings: HepG2, 24 h
[12] = Ratio of AUC (0 to 4 hrs) in Wistar rat brain to plasma at 3 mg/kg, iv by LC-MS/MS analysis; type: ADME, organism-based; settings: read-out: Ratio AUC
[13] = molecular target: T3, Adenosine receptor A1 (Homo sapiens) (UniProt P30542); experiment: Antagonist activity at human adenosine A1 receptor expressed in HEK293 cell membranes assessed as inhibition of CPA/forskolin-induced cAMP level at 10 uM pretreated for 15 mins followed by agonist addition for 15 mins and subsequent forskolin stimulation measured after 30 mins by HTRF assay; type: functional, cell-based
T3 sequence (whole entry): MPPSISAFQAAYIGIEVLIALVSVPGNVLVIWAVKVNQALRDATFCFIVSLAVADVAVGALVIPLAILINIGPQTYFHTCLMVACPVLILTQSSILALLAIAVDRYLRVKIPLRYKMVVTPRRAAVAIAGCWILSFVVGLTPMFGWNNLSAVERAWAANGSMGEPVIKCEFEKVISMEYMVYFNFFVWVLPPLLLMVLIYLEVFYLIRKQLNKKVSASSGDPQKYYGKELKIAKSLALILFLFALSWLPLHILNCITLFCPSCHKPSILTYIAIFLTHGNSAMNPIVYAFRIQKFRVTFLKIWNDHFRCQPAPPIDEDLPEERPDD
Method in brief: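 HTRF cAMP functional assay on the human receptor isoform, run in triplicate at 12 concentrations with a top concentration of 10 µM, in two independent experiments. Inhibition at 10 µM is recorded where no Ki could be derived.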

[14] = system: Rattus norvegicus; experiment: Anti-parkinson's activity in po dosed Wistar rat assessed as reversal of haloperidol-induced catalepsy measured after 1 to 4 hrs; type: functional, organism-based
Method in brief: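 Haloperidol-induced catalepsy in rats; oral dosing; catalepsy scored at 1, 2 and 4 h; ED50 derived; mean ± SEM, n=6-7.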

[15] = system: Rattus norvegicus; experiment: Protection against L-DOPA-induced dyskinesias in 6-OHDA-lesioned Wistar rat model of parkinson's disease assessed as reduction in abnormal involuntary movements at 0.3 to 3 mg/kg, po administered twice daily for 21 days measured every 7 days; type: functional, organism-based
Method in brief: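 6-OHDA-lesioned rats given oral test compound (0.3-3 mg/kg) with L-DOPA, repeated daily; abnormal involuntary movements scored; mean ± SEM, n=6-7.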

[16] = molecular target: T4, Adenosine receptor A1 (Homo sapiens, UniProt P30542); experiment: Displacement of [3H]-DPCPX from human A1 receptor expressed in HEK293 cell membranes after 90 mins radioligand binding assay; method in brief: as §3
T4 sequence (P30542 whole entry): T3 sequence (whole entry)

[17] = Solubility of the compound at pH 2; type: physicochemical; settings: buffer
[18] = Metabolic stability in rat liver microsomes assessed as metabolic rate; type: ADME, microsome; method in brief: as §1
[19] = system: Mus musculus; experiment: Antidepressant-like activity in po dosed mouse assessed as reduction in immobility time treated 1 hr prior to testing measured last 4 mins of 6 mins test by forced swim test
[20] = Protein binding in rat plasma; type: ADME, cell-free; settings: read-out: PPB (converted)
[21] = species: Homo sapiens; experiment: Selectivity ratio of Ki for displacement of [3H]-MRS-1754 from human A2B receptor expressed in HEK293 cell membranes to Ki for displacement of [3H]ZM241385 from human A2A receptor expressed in HEK293 cell membranes; method in brief: as §2

Structure (SMILES): COCCOc1ccc(N2CCN(CCn3c(=O)n(C)c4c3nc(N)n3nc(-c5nccs5)nc43)CC2)cc1F
- inhibition [1]: inactive
- Drug metabolism [2]: 0.08 nmol/min/mg
- Ratio Ki [3]: > 3000
- IC50 [4]: > 10 µM
- fraction unbound [5]: 0.15
- solubility [6]: 17 µM (≈ 9.67 µg/mL)
- Drug metabolism [7]: 0.04 nmol/min/mg
- Drug metabolism [8]: 0.14 nmol/min/mg
- Ki [9]: 0.0015 µM
- IC50 [10]: > 10 µM
- IC50 [11]: > 30 µM
- Kp [12]: 0.38
- inhibition [13]: inactive
- Activity [14]: Dose-dependent effect
- ED50 [14]: 4.49 mg/kg
- Activity [15]: Active
- Ki [16]: 1.7 µM
- solubility [17]: > 2000 µM
- Drug metabolism [18]: 0 nmol/min/mg
- ED50 [19]: 5.29 mg/kg
- fraction unbound [20]: 0.18
- Ratio Ki [21]: > 3000

Reference: ChEMBL document CHEMBL4190330, “Discovery of Potent and Selective A2A Antagonists with Efficacy in Animal Models of Parkinson's Disease and Depression” (ACS Med Chem Lett, 2017)
